Results on 2 molecules are retold here after paper PMC8861878 (The Journal of pharmacy and pharmacology, 2020).

For one experiment, the system named is opioid receptor. The following applies: cited from earlier work.
The target of a further experiment is T1, UGT1A1 (Homo sapiens, UniProt P22309).
T1 sequence (P22309 26-533): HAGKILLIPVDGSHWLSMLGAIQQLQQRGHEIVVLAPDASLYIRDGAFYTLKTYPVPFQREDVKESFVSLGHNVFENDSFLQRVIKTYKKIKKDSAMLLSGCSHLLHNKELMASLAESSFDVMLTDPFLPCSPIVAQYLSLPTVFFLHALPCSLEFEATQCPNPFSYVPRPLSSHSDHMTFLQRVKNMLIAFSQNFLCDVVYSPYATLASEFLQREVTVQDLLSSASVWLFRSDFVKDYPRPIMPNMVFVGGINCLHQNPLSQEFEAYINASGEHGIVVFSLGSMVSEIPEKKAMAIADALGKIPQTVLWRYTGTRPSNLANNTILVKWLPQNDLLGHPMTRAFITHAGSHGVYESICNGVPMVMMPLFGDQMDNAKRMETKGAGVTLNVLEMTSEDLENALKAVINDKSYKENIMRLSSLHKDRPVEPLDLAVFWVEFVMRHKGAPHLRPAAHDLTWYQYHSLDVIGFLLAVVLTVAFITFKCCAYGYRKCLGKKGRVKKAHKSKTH
The format is in vitro ADME. The settings on record: β-estradiol 50 μM; individual HLM n = 9; Pearson; P = 0.014. Summed up:
(§1)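 UDPGA-supplemented individual human liver microsomes (n = 9) in 100 μl Tris-HCl 50 mM pH 7.4 with alamethicin 22 μg/ml, D-saccharic-1,4-lactone 4.4 mM and UDPGA 3.5 mM. Incubated 37 °C for 60 min, stopped with ice-cold acetonitrile, centrifuged, supernatant analysed by UHPLC. Test compound glucuronidation rates correlated with probe glucuronidation across donors by Pearson analysis.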

For the next experiment, the target named is T2, UGT1A9 (Homo sapiens, UniProt O60656).
T2 sequence (O60656 26-530): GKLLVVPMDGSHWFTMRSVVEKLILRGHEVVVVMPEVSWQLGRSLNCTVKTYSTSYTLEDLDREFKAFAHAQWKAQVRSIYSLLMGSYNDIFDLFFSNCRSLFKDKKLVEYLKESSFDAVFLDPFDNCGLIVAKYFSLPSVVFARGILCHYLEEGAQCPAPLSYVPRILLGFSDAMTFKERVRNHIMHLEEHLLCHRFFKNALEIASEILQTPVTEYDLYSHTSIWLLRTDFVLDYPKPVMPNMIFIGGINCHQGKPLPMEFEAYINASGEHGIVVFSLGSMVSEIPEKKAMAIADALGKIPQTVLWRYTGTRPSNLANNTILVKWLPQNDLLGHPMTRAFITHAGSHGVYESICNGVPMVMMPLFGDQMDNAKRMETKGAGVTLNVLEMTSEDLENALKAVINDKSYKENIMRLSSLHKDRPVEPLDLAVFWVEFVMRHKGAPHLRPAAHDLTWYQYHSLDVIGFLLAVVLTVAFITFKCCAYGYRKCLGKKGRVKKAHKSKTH
The format is in vitro ADME. The following applies: propofol 500 μM; individual HLM n = 9; Pearson; P = 0.016. A digest of the protocol:
as §1

In the case of `CN1CC[C@]23c4c5ccc(O)c4O[C@H]2[C@@H](O[C@@H]2O[C@H](C(=O)O)[C@@H](O)[C@H](O)[C@H]2O)C=C[C@H]3[C@H]1C5` [M6G, morphine-6-glucuronide], the “affinity with opioid receptor relative to morphine” value in the experiment on opioid receptor is listed as 100 times.

As to `CC(C)=CCc1c(O[C@@H]2O[C@H](C(=O)O)[C@@H](O)[C@H](O)[C@H]2O)ccc2c1O[C@H](c1ccc(O)cc1)CC2=O` [G1, isobavachin-7-O-glucuronide], the results for the correlation factor r at UGT1A1 and at UGT1A9 were 0.774 and 0.767, respectively.
